Here are results for four compounds from ChEMBL document CHEMBL4480439, “Fuscasins A-D, Cycloheptapeptides from the Marine Sponge Phakellia fusca” (J Nat Prod, 2019).

In data set [1] the test system is HepG2. Put plainly: Cytotoxicity against human HepG2 cells assessed as reduction in cell viability up to 20 uM after 72 hrs by CCK8 assay. It counts as functional, cell-based. In short, it runs like this: (§1)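 Cells grown at 37 °C in DMEM with 10% FBS and antibiotics, seeded at 3 × 10³ cells/well, and exposed to compound for 72 h. CCK-8 reagent was then added for 1 h at 37 °C in 5% CO₂, and OD was read at 450 nm. IC50 was obtained by fitting a log(inhibitor)-response model.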
In general terms: Tetrazolium dyes change colour on reduction, which living cells bring about.

Data set [2] has as its system NCI-H460. In words: Cytotoxicity against human NCI-H460 cells assessed as reduction in cell viability up to 20 uM after 72 hrs by CCK8 assay. The data set is classed as functional, cell-based. In short, it runs like this:
(§2)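 Cells maintained in RPMI 1640 with 10% FBS and antibiotics, plated at 3 × 10³ cells/well, and treated for 72 h. After 1 h incubation with CCK-8 at 37 °C in 5% CO₂, absorbance was recorded at 450 nm. IC50 came from a log(inhibitor)-response curve fit.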

Data set [3] deals with SW480. Put plainly: Cytotoxicity against human SW480 cells assessed as reduction in cell viability up to 20 uM after 72 hrs by CCK8 assay. The data set is classed as functional, cell-based. An outline of the steps: as §2
Data set [4] relates to MCF7. Put plainly: Cytotoxicity against human MCF7 cells assessed as reduction in cell viability up to 20 uM after 72 hrs by CCK8 assay. The data set is classed as functional, cell-based. In short, it runs like this: as §1
Data set [5] concerns H9c2. In words: Cytotoxicity against rat H9c2 cells assessed as reduction in cell viability up to 100 uM after 72 hrs by CCK8 assay. The data set is classed as cell-based. Particulars: h9c2, 72 h. An outline of the steps:
as §1

Data set [6] has as its system HepG2. Put plainly: Cytotoxicity against human HepG2 cells assessed as reduction in cell viability after 72 hrs by CCK8 assay. It counts as functional, cell-based. The conditions noted are these: HepG2, 72 h. An outline of the steps: as §1
In data set [7] the test system is HeLa. In words: Cytotoxicity against human HeLa cells assessed as reduction in cell viability up to 20 uM after 72 hrs by CCK8 assay. The data set is classed as functional, cell-based. In short, it runs like this:
as §1

Data set [8] concerns PC-9. Put plainly: Cytotoxicity against human PC9 cells assessed as reduction in cell viability up to 20 uM after 72 hrs by CCK8 assay. It counts as functional, cell-based. In short, it runs like this:
as §2

Activity calls are given as the source filed them. The rule behind the calls is not given here. Residues, ends and D or L forms follow the SMILES beside them.

`CC(C)C[C@@H]1NC(=O)[C@H](Cc2ccc(O)cc2)NC(=O)[C@H](CC(=O)O)NC(=O)[C@@H]2CCCN2C(=O)[C@H](CC(C)C)NC(=O)[C@@H]2CCCN2C(=O)[C@H](CC(C)C)NC1=O` (cyclo(DYLLPLP)): the result in data set [1] was inactive.
`CC(C)C[C@@H]1NC(=O)[C@H](C(C)C)NC(=O)[C@H](Cc2ccccc2)N2C(=O)C[C@H](NC(=O)[C@@H]3CCCN3C(=O)[C@@H]3CCCN3C(=O)[C@@H]3CCCN3C1=O)C2=O`: the result in data set [2], in data set [3], in data set [4], in data set [7] and in data set [8] was inactive. Moreover, the Activity entry in data set [5] is on record as “Non-Toxic”. In addition, in data set [6], the IC50 came out at 4.6 µM.
Regarding `CC(C)C[C@@H]1NC(=O)[C@H](C)NC(=O)[C@@H]2CCCN2C(=O)[C@H](C)NC(=O)[C@H](Cc2ccc(O)cc2)NC(=O)[C@@H]2CCCN2C(=O)[C@H](Cc2ccc(O)cc2)NC1=O` (cyclo(ALYPYAP)), in data set [1], the outcome was inactive.
Same read-out and setting: for `CC(C)C[C@@H]1NC(=O)[C@H](C)NC(=O)[C@H](Cc2ccc(O)cc2)NC(=O)[C@H](CCCNC(=N)N)NC(=O)[C@H](CC(N)=O)NC(=O)[C@H](C(C)C)NC(=O)[C@@H]2CCCN2C1=O` (cyclo(ALPVNRY)) the value was “inactive”.

The IC50 is the concentration at which inhibition is half-maximal.
